Assay outcomes as filed in PubChem.
Shown are actives, neighbours in structure and some others; about 2.6% of the full set was active somewhere.
Runt-CBFb FRET – inhibitors of human RUNX1 Runt domain binding to CBFb. Q01196+Q13951. hit rate 0.46% among 220,000. Cerulean-Runt/Venus-CBFb FRET ratio 530/480, 1 h. inhibition, % at 20 µM;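 active = inhibition over about 50% at 20 µM in the single-dose screen, limit read from the data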;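 also: 0% = DMSO wells and 100% = excess unlabeled CBFb competitor control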
Target sequence (Q01196 whole entry, looked up, the tested form may be a part): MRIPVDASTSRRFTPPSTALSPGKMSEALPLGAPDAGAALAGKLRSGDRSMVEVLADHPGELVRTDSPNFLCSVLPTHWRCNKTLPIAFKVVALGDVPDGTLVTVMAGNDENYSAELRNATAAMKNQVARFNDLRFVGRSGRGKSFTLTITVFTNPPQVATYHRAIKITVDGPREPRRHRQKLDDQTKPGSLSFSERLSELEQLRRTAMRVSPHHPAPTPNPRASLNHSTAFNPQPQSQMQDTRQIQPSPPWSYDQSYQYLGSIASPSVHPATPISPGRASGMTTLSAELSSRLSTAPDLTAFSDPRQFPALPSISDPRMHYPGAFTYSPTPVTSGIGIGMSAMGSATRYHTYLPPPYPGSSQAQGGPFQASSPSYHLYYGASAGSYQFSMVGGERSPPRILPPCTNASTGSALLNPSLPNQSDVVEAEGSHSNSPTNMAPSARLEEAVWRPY
Target sequence (Q13951 whole entry, looked up, the tested form may be a part): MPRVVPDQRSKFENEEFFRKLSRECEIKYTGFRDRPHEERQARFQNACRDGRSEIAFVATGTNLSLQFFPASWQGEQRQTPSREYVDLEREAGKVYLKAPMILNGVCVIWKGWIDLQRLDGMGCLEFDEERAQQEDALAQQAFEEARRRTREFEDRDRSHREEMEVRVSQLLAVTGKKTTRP
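Buffer or medium: Tris pH 7.5 buffer with BSA. Assay system: Cerulean-labeled Runt domain protein. Amount: each fluorescent fusion protein 100 nM. Read-out basis: loss of energy transfer signal. Incubation: 1 h compound exposure, room temperature. Probe or stimulus: Venus-CBFb binding partner, 100 nM. Detection: FRET, excitation 422 nm, emission at 530 and 480 nm.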
RanGTP-Imp inh – inhibitors of RanGTP-importin-beta interaction, primary screen, biochemical, FRET, CFP-Ran, YFP-importin-beta, homogeneous | hit rate 1.1% among 300,000 | cell-free CFP-Ran/YFP-importin-beta FRET ratio | inhibition, % (no concentration beside the values);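 active = more than half of the replicate wells show a fall in the fluorescence ratio signal beyond about 16%, limit read from the data, passing the limit was not always enough; inconclusive = exactly half of the replicate wells pass the set limit; inactive = fewer than half of replicates pass the limit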;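 also: 0% = DMSO wells and 100% = Ran loaded with GDP instead of GTP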
Runt-SMMHC FRET – inhibitors of human RUNX1 Runt domain binding to CBFb-SMMHC; Q01196+Q13951; inhibition, % at 20 µM; hit rate 0.74% among 220,000; AID 1434; Cerulean-Runt/Venus-CBFb-SMMHC FRET ratio 530/480, 1 h;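 active = mean inhibition across duplicate retests at 20 µM reaching about 50%, limit read from the data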;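 also: 0% = DMSO wells and 100% = wells with excess untagged CBFb-SMMHC; inhibitors lower the FRET ratio by blocking Runt binding to CBFb-SMMHC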
IMP-1 inhibitor – inhibitors of Pseudomonas aeruginosa IMP-1 metallo-beta-lactamase; purified IMP-1, nitrocefin hydrolysis, epi-absorbance fluorescence; inhibition, % at 5.6 µM; hit rate 0.45% among 290,000; AID 1556;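 active = inhibition above the mean plus 3 SD of all compounds in the same screening run, cut at about 4.5% in these data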;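 also: 0% = IMP-1 with DMSO and 100% = DMSO wells lacking enzyme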
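System: purified IMP-1; amount: IMP-1 0.2 nM before substrate addition; compound: single dose, 5.6 µM; times: 25 °C, 15 min preincubation, 25 min reaction; signal: Epi-absorbance via hydrolysed-nitrocefin quenching of white-plate fluorescence, 480/530 nm, EDTA stop; benchmarks: DMSO with and without IMP-1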
VIM-2 inhibitor – blocks Pseudomonas aeruginosa VIM-2 metallo-beta-lactamase | purified VIM-2, nitrocefin hydrolysis, epi-absorbance fluorescence | inhibition, % at 5.6 µM | hit rate 0.89% among 290,000 | AID 1527;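 active = inhibition above the mean of all tested compounds plus 3 SD, cutoff set per screening run, cut at about 7.5% in these data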;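 also: red hydrolysis product quenches plate fluorescence so inhibitors raise well fluorescence; 0% = enzyme with DMSO and 100% = DMSO without enzyme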
Starred values were filed as active, the others as inactive; ? = inconclusive; · = no result shown.

SMILES | Runt-CBFb FRET | RanGTP-Imp inh | Runt-SMMHC FRET | IMP-1 inhibitor | VIM-2 inhibitor
Cc1cccc2cc(C#N)c(NCCCNS(=O)(=O)c3ccc(Cl)cc3)nc12 | 31.3 | 47.2* | 74.3* | -2.8 | -1.9
O=c1c(NCCc2ccccc2)c(-c2ccccc2)c1=O | · | 6.4 | · | -1.1 | 0.1
Cn1nc(-c2ccc(C(=O)N3CCN(Cc4ccccc4)CC3)cc2)c2ccccc2c1=O | -0.9 | -1.8 | 4.2 | -2.9 | 10.9*
CS(=O)(=O)c1ccc(Cl)c(NC(=O)COC(=O)CCCN2C(=O)c3cccc4cccc(c34)C2=O)c1 | · | 25.2* | · | · | ·
CSCC[C@H](NC(=O)C1CCCC1)c1nc2ccccc2[nH]1 | -1.5 | -0.4 | -0.8 | 0.2 | -1.7
O=C(NCc1ccco1)c1cnn2c1NC(c1ccc(Br)cc1)CC2C(F)(F)F (stereo not drawn) | 0.1 | 24.9* | 7.0 | -4.3 | -0.8
CC(NC(=O)c1cc2cc(Br)ccc2oc1=N)c1ccccc1 (stereo not drawn) | · | ? | · | -3.0 | 0.2
COc1ccc(/C=c2\s/c(=C(/C#N)C(=O)NCc3ccco3)n(-c3ccccc3)c2=O)cc1 | -154.2 | 82.9* | -126.2 | -1.7 | -0.2
CCOc1ccc(-c2nnc(SCC(=O)O)n2Cc2ccccc2)cc1 | · | 4.2 | · | -2.6 | -2.3
COc1cc(NCCCCCCCN)c2ncccc2c1 | -1.7 | 1.5 | -0.3 | 1.5 | 7.8*
CN(C(=O)C1CCC(=O)N(Cc2ccccc2F)C1)C1CCOCC1 (stereo not drawn) | · | 8.0 | · | -3.7 | 0.3
CN1C(c2ccccc2)CCOS1(=O)=O (stereo not drawn) | · | 1.0 | · | 0.6 | 1.6
C=CCSc1nc(N)c2c3c(sc2n1)CN(C)CC3 | · | 18.5* | · | -1.8 | 0.4
Cc1cc(F)ccc1S(=O)(=O)N1CCCOC1CNC(=O)C(=O)NC1CCCCC1 (stereo not drawn) | · | 4.8 | · | 3.8 | 1.5
COc1cccc(C(=O)Nc2sc3c(c2C#N)CCN(C(C)=O)C3)c1 | 21.2 | · | 51.1* | -3.0 | -1.6
COc1ccc(C(=O)N/N=C\c2coc3ccc(C)cc3c2=O)cc1 | · | 4.8 | · | 8.7* | -1.7
Cc1ccc2cc3c(NC(=O)C(C)C)nn(C)c3nc2c1 | -2.4 | 8.4 | -12.2 | -1.4 | 2.4
Cc1ccc2[nH]c(C)c(/C=N/Nc3nc4ccccc4s3)c2c1 | -3.4 | ? | -2.3 | -0.5 | -1.2
CN1CCc2c(sc(NC(=O)C3CCCN3S(=O)(=O)c3ccc(Cl)s3)c2C(N)=O)C1 (stereo not drawn) | · | 163.9* | · | · | ·
O=C(CN1C(=O)/C(=C/c2ccc(F)cc2)SC1=S)NC1C=CS(=O)(=O)C1 (stereo not drawn) | · | -2.5 | · | 4.8* | -0.5
CNc1ccccc(C(=O)/C=C/c2ccccc2OC)c1=O | -0.6 | -1.6 | -23.7 | 2.2 | -1.5
O=C(c1ccccc1)c1ccc(-n2ccnc2)c([N+](=O)[O-])c1 | · | -0.7 | · | -0.6 | 6.9
c1ccc(-c2ccc(-c3ccccn3)s2)nc1 | -3.4 | 17.8* | 3.7 | -2.4 | -2.2
CC(C)CN(C(=O)CCCOc1ccc(Cl)cc1Cl)c1c(N)n(Cc2ccccc2)c(=O)[nH]c1=O | · | 4.5 | · | · | ·
CCOCCCn1c(=N)c(C(=O)Nc2cc(C)on2)cc2c(=O)n3ccccc3nc21 | · | · | · | -5.3 | -0.8
SMILES | Runt-CBFb FRET | RanGTP-Imp inh | Runt-SMMHC FRET | IMP-1 inhibitor | VIM-2 inhibitor
CCc1cc2c(CN(C)Cc3ccccc3F)cc(=O)oc2cc1O | · | 53.6* | · | -4.0 | -3.5
Cc1ccc(C(=O)N/N=C/c2ccoc2)cc1C | · | 1.8 | · | -0.8 | -1.2
Cc1c(Cl)cccc1Nc1ncccc1C(=O)OCC(O)CO (stereo not drawn) | 2.2 | 19.0* | -4.4 | -0.3 | 0.1
O=c1oc2c(CN3CCOCC3)c(O)ccc2c2c1CCCC2 | 41.5 | 33.3* | 66.2* | 1.5 | 2.6
COc1ccc(CC2=CC(=O)c3ccccc3C2=O)cc1 | · | -2.7 | · | -2.4 | -1.1
CCN(CC)c1ccc2c(Cl)cc(=O)oc2c1 | 40.3 | 73.7* | -19.8 | -1.3 | -2.2
Cc1ccc2nc3c(nc2c1C)C(O)=C3O | 0.1 | 0.1 | -3.3 | -2.8 | -0.5
CCc1ccc(NS(=O)(=O)c2cccc3nonc23)cc1 | -0.8 | 0.6 | 0.1 | -2.5 | -0.5
O=C(N/N=C/c1sc(N2CCOCC2)nc1-c1ccccc1)c1ccccc1O | -0.5 | 6.1 | 13.2 | -1.4 | -3.9
Cc1cccc2cc(C#N)c(NCCNS(=O)(=O)c3ccccc3)nc12 | 26.1 | 12.9 | 58.2* | -1.7 | -1.1
CCc1[nH]nc2c1C1(CCN(C(=O)OCc3ccccc3)CC1)C(C#N)=C(N)O2 | 2.9 | 5.8 | -2.8 | -0.4 | 10.7*
Cc1cc2[nH]c3c(c[n+](C)c4ccccc34)c2cc1C | -15.9 | 3.2 | 1.9 | 10.6* | 6.3
C=CCN1C(=O)/C(=C2/Sc3ccccc3N2CCCS(=O)(=O)O)SC1=S | 66.0* | 45.5* | 65.3* | -2.2 | 0.6
COCCNC(=O)c1cccc(OC2CCN(Cc3ccc(OC(F)F)cc3)CC2)c1 | · | -2.6 | · | -2.2 | -1.3
CC(OC(=O)c1cc2c(ccc3ccccc32)oc1=O)c1nc2ccccc2s1 (stereo not drawn) | 39.2 | 49.1* | 92.8* | -1.6 | -1.6
COc1ccc(NC(=O)c2cccs2)cc1 | -1.7 | ? | 2.0 | -4.5 | -3.8
COc1ccc(-c2noc(N3CCCC(C(=O)Nc4ccc(C(C)=O)cc4)C3)n2)cc1 (stereo not drawn) | · | -3.1 | · | -2.3 | -1.8
CN1C(=O)/C(=C2/C=Cc3ccccc3N2CCCS(=O)(=O)O)SC1=S | -2.4 | -5.6 | -2.1 | -7.5 | -3.8
O=c1[nH]c(N/N=C\c2ccc(F)cc2)nc2ccccc12 | 15.7 | 38.3* | 18.7 | -1.7 | -2.2
COc1ccc(/C=C/c2nnc(NC(=O)CSc3ccc(C)cc3)s2)cc1 | 1.0 | 7.0 | 123.5* | -2.9 | -3.2
CC(C)c1ccc2nc(SCC(=O)NCC3CCCO3)c(C#N)cc2c1 (stereo not drawn) | · | -2.0 | · | -2.2 | 2.0
Cc1cc(C)c2ccc(C(=O)O)nc2c1O | 1.7 | ? | 1.0 | -3.0 | 9.7*
O=C(COc1ccccc1Cl)Nc1nnc(S(=O)(=O)N2CCCCCC2)s1 | · | -1.9 | · | -3.0 | -1.8
CC(C)c1ccccc1NC(=O)CNCCOc1ccccc1F | · | 0.1 | · | -1.1 | -0.6
